In ChEMBL document CHEMBL1124301, “Enantioselectivity of muscarinic antagonists. 2,2-Dicyclohexyl-5-[(dimethylamino)methyl]-1,3-oxathiolane methiodides and related 3-oxides” (J Med Chem, 1988):
“And” between values parts separate entries of the source, which are not always exact repeats. Equal values may be shown once.

Columns and labels:
[1] = target: Muscarinic acetylcholine receptor; assay: Antagonist activity against Muscarinic acetylcholine receptor of rat bladder; assay type: functional
Method in brief: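 Longitudinal bladder strip (2 mm wide, urethra to apex) in PSS at 37 °C, recorded isometrically, equilibrated 30 min. Carbachol dose-response curves run at 30-min intervals, with the second taken as control. After 30 min antagonist incubation, the curve was repeated.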

[2] = target: Muscarinic acetylcholine receptor; assay: Antagonist activity against Muscarinic acetylcholine receptor of guinea pig heart.; assay type: functional, Cavia porcellus
[3] = target: Muscarinic acetylcholine receptor; assay: Antagonist activity against Muscarinic acetylcholine receptor of guinea pig ileum; assay type: functional, tissue-based, Cavia porcellus
[4] = target: Muscarinic acetylcholine receptor; assay: Antagonist activity against Muscarinic acetylcholine receptor of guinea pig heart; assay type: functional, Cavia porcellus

Structure (SMILES) | pA2 [1] | pA2 [2] | pA2 [3] | pA2 [4]
C[N+](C)(C)C[C@@H]1C[S@@+]([O-])C(C2CCCCC2)(C2CCCCC2)O1.[I-] (racemic) | 6.03 | 6.77 and 6.63 | 6.24 | –
C[N+](C)(C)C[C@@H]1C[S@+]([O-])C(C2CCCCC2)(C2CCCCC2)O1.[I-] (racemic) | 5.99 | 6.27 and 6.06 | 6.4 | –
C[N+](C)(C)C[C@@H]1CSC(C2CCCCC2)(C2CCCCC2)O1.[I-] (racemic) | 6.26 | 6.38 | 6.95 | 6.12
C[N+](C)(C)C[C@@H]1CSC(C2CCCCC2)(C2CCCCC2)O1.[I-] (stereo in doubt; (+)-2) | 6.28 | 6.37 and 6.42 | 6.98 | –
C[N+](C)(C)C[C@@H]1C[S@@+]([O-])C(C2CCCCC2)(C2CCCCC2)O1.[I-] (stereo in doubt; (+)-4) | 5.51 | 5.55 and 5.4 | 5.81 | –
C[N+](C)(C)C[C@@H]1C[S@+]([O-])C(C2CCCCC2)(C2CCCCC2)O1.[I-] (stereo in doubt; (+)-6) | 6.27 | 6.45 and 6.31 | 6.32 | –
C[N+](C)(C)C[C@@H]1CSC(C2CCCCC2)(C2CCCCC2)O1.[I-] (stereo in doubt; (-)-2) | 6.34 | 6.02 and 6.05 | 6.92 | –
C[N+](C)(C)C[C@@H]1C[S@@+]([O-])C(C2CCCCC2)(C2CCCCC2)O1.[I-] (stereo in doubt; (-)-4) | 6.36 | 6.79 and 6.65 | 6.69 | –
C[N+](C)(C)C[C@@H]1C[S@+]([O-])C(C2CCCCC2)(C2CCCCC2)O1.[I-] (stereo in doubt; (-)-6) | 5.48 | 5.61 and 5.59 | 5.92 | –
